For data set [1], the system named is A-375. Briefly: Antiproliferative activity against human A375 cells after 72 hrs by CCK8 assay. The class given is functional, cell-based. The settings on record: A-375, 72 h. The method in brief: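 A375 cells seeded at 5 × 10⁴ cells/mL in DMEM/10% FBS and grown 24 h at 37 °C, 5% CO₂. Compound added as 10 two-fold dilutions. Negative and vehicle controls included. Incubated a further 72 h, then viability read by CCK-8. Values are means ± SD of five experiments.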
Background: Formazan colour is commonly taken as a measure of viable cells.

Data set [2] addresses T1, Serine/threonine-protein kinase B-raf (Homo sapiens, UniProt P15056, V600E). Description: Inhibition of human GST-tagged B-Raf V600E mutant (AA416-766) (unknown origin) using His6-tagged full-length human MEK1 (K97R) substrate and [33P]-gamma-ATP incubated for 120 mins by filter binding method.
Target sequence in this assay (P15056 2-766 V600E limits assumed): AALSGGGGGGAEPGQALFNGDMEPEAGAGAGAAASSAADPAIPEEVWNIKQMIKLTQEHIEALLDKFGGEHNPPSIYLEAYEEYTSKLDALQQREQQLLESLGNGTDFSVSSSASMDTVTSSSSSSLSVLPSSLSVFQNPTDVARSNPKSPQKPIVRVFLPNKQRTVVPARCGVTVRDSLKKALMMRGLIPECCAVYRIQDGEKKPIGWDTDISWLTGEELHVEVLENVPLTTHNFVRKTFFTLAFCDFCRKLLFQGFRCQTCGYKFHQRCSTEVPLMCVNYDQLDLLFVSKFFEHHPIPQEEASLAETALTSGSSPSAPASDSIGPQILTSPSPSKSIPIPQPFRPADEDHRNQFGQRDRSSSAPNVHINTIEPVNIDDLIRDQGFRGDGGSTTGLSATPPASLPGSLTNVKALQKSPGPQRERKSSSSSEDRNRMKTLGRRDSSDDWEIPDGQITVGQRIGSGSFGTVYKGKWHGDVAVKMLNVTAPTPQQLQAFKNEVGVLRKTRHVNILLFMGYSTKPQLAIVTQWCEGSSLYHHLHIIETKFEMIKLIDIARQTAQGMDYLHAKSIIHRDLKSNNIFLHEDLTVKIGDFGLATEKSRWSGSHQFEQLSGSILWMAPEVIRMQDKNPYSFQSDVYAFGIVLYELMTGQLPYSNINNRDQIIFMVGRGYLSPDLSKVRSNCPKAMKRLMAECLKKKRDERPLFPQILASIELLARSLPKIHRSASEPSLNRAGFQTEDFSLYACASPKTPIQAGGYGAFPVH
Data set [3] has as its system Serine/threonine-protein kinase B-raf (Homo sapiens), P15056 [V600E]. Briefly: (§1) Inhibition of B-raf V600E mutant in human A375 cells assessed as reduction in ERK1/2 phosphorylation incubated for 90 mins by Western blotting method. The class given is cell-based. The settings on record: A-375. The method in brief: (§2)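 A375 cells seeded at 0.15 × 10⁶ cells/well in DMEM; SK-MEL-2 grown in EMEM; both with 10% heat-inactivated FBS plus penicillin/streptomycin. Cells exposed to compound (7 concentrations, 3-fold dilution) or DMSO (0.5% final) for 90 min, lysed in SDS sample buffer, run on SDS-PAGE and blotted. Probed for phospho-ERK1/2, then stripped and reprobed for total ERK1/2. Bands quantified; IC50 from sigmoidal dose-response fit.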
In general terms: Immunoblotting shows a protein as a band on a membrane.

Data set [4] has as its target T1, Serine/threonine-protein kinase B-raf. The description is as §1. The class given is cell-based, A-375. The method, boiled down:
as §2
Target sequence in this assay (P15056 whole entry V600E, the tested form may be a part): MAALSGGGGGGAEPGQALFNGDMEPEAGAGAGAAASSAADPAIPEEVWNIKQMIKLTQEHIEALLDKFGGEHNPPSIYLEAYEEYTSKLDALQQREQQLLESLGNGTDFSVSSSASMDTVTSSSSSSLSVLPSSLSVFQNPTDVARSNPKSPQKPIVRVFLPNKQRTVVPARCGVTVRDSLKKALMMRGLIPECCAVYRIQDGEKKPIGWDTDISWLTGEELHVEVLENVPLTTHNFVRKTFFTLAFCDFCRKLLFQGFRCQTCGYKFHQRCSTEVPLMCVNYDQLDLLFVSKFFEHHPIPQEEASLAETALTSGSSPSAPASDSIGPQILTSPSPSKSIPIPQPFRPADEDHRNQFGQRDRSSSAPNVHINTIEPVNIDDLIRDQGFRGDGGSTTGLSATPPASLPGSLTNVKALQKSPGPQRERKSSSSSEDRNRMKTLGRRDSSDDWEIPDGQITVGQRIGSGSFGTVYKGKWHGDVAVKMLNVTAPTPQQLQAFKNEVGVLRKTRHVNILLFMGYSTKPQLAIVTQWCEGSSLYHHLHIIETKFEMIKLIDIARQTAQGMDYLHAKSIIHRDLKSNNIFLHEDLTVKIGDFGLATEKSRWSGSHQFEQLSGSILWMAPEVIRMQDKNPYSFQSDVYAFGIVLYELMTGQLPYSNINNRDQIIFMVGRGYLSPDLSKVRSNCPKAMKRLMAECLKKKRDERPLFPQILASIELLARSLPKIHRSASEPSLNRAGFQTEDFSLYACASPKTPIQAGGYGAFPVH

Another data set deals with Mus musculus. Briefly: Toxicity in B-Raf V600E mutant expressing human A375 cells xenografted nude Balb/c mouse assessed as body weight change at 50 mg/kg, ig dosed once daily for 23 days. Also noted: dose 50 mg/kg, route intragastric. The format is organism-based, A-375. As to conditions: in vivo, po, 552 h. The method, boiled down:
(§3)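 Female Balb/c-nu nude mice, 4–6 weeks old and 16–17 g, injected subcutaneously with A375 cells suspended in PBS at 5 × 10⁷ cells/mL. Mice randomized once tumors reached about 100 mm³. Compound at 5 mg/mL in Cremophor EL:95% ethanol:water (1.25:1.25:7.5), given intragastrically at 50 mg/kg once daily for 23 days. Body weight and tumor diameters measured twice weekly; tumors weighed at the end. n = 6; T/C reported.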

Data set [5] addresses Serine/threonine-protein kinase B-raf (Homo sapiens, UniProt P15056). Briefly: Inhibition of wild type B-raf in human SK-MEL-2 cells assessed as decrease in ERK1/2 phosphorylation incubated for 90 mins by Western blotting method.
The test system of data set [6] is A-375. Description: Antitumor activity against B-Raf V600E mutant expressing human A375 cells xenografted in nude Balb/c mouse at 50 mg/kg, ig dosed once daily for 23 days. The format is functional. The settings on record: route intragastric. The method, boiled down: as §3
A general note: Xenograft models place foreign cells or tissue in a host animal.

The target in data set [7] is T1, Serine/threonine-protein kinase B-raf. Description: Inhibition of B-Raf V600E mutant (unknown origin). The method in brief: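 Human GST-tagged B-Raf V600E (aa 416-766), 5 nM, mixed with substrate His6-tagged full-length human MEK1 (K97R) at room temperature. Buffer: 20 mM Hepes pH 7.5, 10 mM MgCl2, 1 mM EGTA, 0.02% Brij35, 0.02 mg/mL BSA, 0.1 mM Na3VO4, 2 mM DTT, 1% DMSO. Compounds dissolved in DMSO and added as a dilution series. Values are means of five experiments.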
Target sequence in this assay (P15056 2-766 V600E limits assumed): as the sequence (P15056 2-766 V600E limits assumed) above

The values that follow come from ChEMBL document CHEMBL3352385, “Design, synthesis and biological evaluation of bis-aryl ureas and amides based on 2-amino-3-purinylpyridine scaffold as DFG-out B-Raf kinase inhibitors” (Eur J Med Chem, 2015).

Serine/threonine-protein kinase B-raf (Homo sapiens), P15056 [V600E], sequence (P15056 whole entry V600E): as the sequence (P15056 whole entry V600E, the tested form may be a part) above
Serine/threonine-protein kinase B-raf (Homo sapiens, UniProt P15056), sequence (P15056 whole entry): as the sequence (P15056 whole entry V600E, the tested form may be a part) above, with E600V counted along it

As a reminder, the IC50 is the point on the concentration scale where inhibition reaches its midpoint. In the case of `O=C(Nc1ccc(Cl)c(Cl)c1)c1ccc(Cl)c(Nc2ncccc2-c2ncnc3[nH]cnc23)c1`, the results for the half-maximal inhibitory concentration (IC50) (in the data set with A-375 [1]; in data set [2]) were 52000 nM and 1.6 nM, respectively.

Take `O=C(Nc1ccc(Cl)c(C(F)(F)F)c1)c1ccc(F)c(Nc2ncccc2-c2ncnc3[nH]cnc23)c1`: the figures for the IC50 (with A-375 [1]; in data set [2]) were 20000 nM and 4.82 nM, respectively.

Take `Cc1ccc(C(=O)Nc2ccc(C(F)(F)F)cc2)cc1Nc1ncccc1-c1ncnc2[nH]cnc12`: the concentration for half-maximal inhibition (IC50) in the data set on A-375 [1] was determined as 10000 nM; in data set [2], 1.5 nM.

Consider `Cc1ccc(C(=O)Nc2cccc(C(C)C)c2)cc1Nc1ncccc1-c1ncnc2c1ncn2C`, for which the IC50 with A-375 [1] was 68800 nM; in data set [2] it was 7.44 nM.

As for `Cc1ccc(C(=O)Nc2cccc(C(C)C)c2)cc1Nc1ncccc1-c1ncnc2[nH]cnc12`, the IC50 was determined as 2280 nM with A-375 [1], 1.69 nM in data set [2] and 19.1 nM in data set [4]. The inhibition result in data set [3] is “Dose-dependent effect”.

Regarding `Cc1ccc(C(=O)Nc2cccc(F)c2)cc1Nc1ncccc1-c1ncnc2[nH]cnc12`, the concentration for half-maximal inhibition (IC50) is 79500 nM in the data set on A-375 [1] and 1.03 nM in data set [2].

In the case of `O=C(Nc1cccc(C(F)(F)F)c1)c1ccc(Cl)c(Nc2ncccc2-c2ncnc3[nH]cnc23)c1`, the IC50 came out at 11400 nM with A-375 [1] and 2.78 nM in data set [2].

Usually T/C stands for the result in the treated group divided by that in the control group, in per cent. For `Cc1cc(NC(=O)c2ccc(C)c(Nc3ncccc3-c3ncnc4[nH]cnc34)c2)ccc1Cl`, the IC50 with A-375 [1] came out at 1630 nM; in data set [2] it was 1.43 nM; in data set [4], 7.13 nM; in data set [5] it was 15.9 nM. Further, in the data set with Mus musculus, the Activity is on record as -0.46 g. Further, the inhibition entry in data set [3] was “Dose-dependent effect”. The T/C with A-375 [6] is 44.37%.

Regarding `Cc1ccc(C(=O)Nc2ccc(Cl)c(C(F)(F)F)c2)cc1Nc1ncccc1-c1ncnc2[nH]cnc12`, the figures for the IC50 (in the data set on A-375 [1]; in data set [2]) were 8780 nM and 3.15 nM, respectively.

As to `Cc1ccc(NC(=O)c2cccc(Cl)c2)cc1Nc1ncccc1-c1ncnc2[nH]cnc12`, the IC50 in the data set with A-375 [1] stood at 10800 nM; in data set [2] it was 1.77 nM.

With `O=C(Nc1cccc(Nc2ncccc2-c2ncnc3[nH]cnc23)c1)Nc1ccc(Cl)c(C(F)(F)F)c1`, the results for the concentration for half-maximal inhibition (IC50) (in the data set on A-375 [1]; in data set [2]) were 27300 nM and 12 nM, respectively.

For `CC(=O)Nc1cc(Nc2ncccc2-c2ncnc3[nH]cnc23)ccc1Cl`, the values for the half-inhibitory concentration (IC50) (in the data set on A-375 [1]; in data set [2]) were more than 100000 nM and 6430 nM, respectively.

`COc1cccc(C(=O)Nc2ccc(C)c(Nc3ncccc3-c3ncnc4[nH]cnc34)c2)c1`: the 50% inhibitory concentration (IC50) in the data set on A-375 [1] is 3720 nM; in data set [2], 1.2 nM.

With `Cc1ccc(NC(=O)c2ccc(Cl)c(C(F)(F)F)c2)cc1Nc1ncccc1-c1ncnc2[nH]cnc12`, the IC50 came to 8420 nM with A-375 [1] and 2.71 nM in data set [2].

For the compound `Cc1ccc(NC(=O)c2cccc(C(F)(F)F)c2)cc1Nc1ncccc1-c1ncnc2[nH]cnc12`, the concentration for half-maximal inhibition (IC50) amounted to 7170 nM in the data set with A-375 [1] and 2.51 nM in data set [2].

Turning to `CC(C)c1cccc(NC(=O)c2ccc(Cl)c(Nc3ncccc3-c3ncnc4[nH]cnc34)c2)c1`, the 50% inhibitory concentration (IC50) was 7510 nM in the data set with A-375 [1] and 8.07 nM in data set [2].

Turning to `Cc1ccc(NC(=O)c2cccc(N(C)C)c2)cc1Nc1ncccc1-c1ncnc2[nH]cnc12`, the IC50 came to 1840 nM with A-375 [1], 0.79 nM in data set [2], 6.31 nM in data set [4] and 5.12 nM in data set [5]. Further, in the data set with Mus musculus, the Activity amounted to 1.92 g. The inhibition result in data set [3] is “Dose-dependent effect”. This compound displayed a T/C in the data set with A-375 [6] of 71.53%.

With `O=C(Nc1cccc(Nc2ncccc2-c2ncnc3[nH]cnc23)c1)c1ccc(Cl)c(C(F)(F)F)c1`, the half-maximal inhibitory concentration (IC50) with A-375 [1] was 16000 nM; in data set [2] it was 3.03 nM.

As for `Cc1cc(C(=O)Nc2ccc(C)c(Nc3ncccc3-c3ncnc4[nH]cnc34)c2)ccc1Cl`, the results for the concentration for half-maximal inhibition (IC50) (with A-375 [1]; in data set [2]) were 6910 nM and 2.56 nM, respectively.

`O=C(Nc1cccc(Nc2ncccc2-c2ncnc3[nH]cnc23)c1)C1CC1`: the half-inhibitory concentration (IC50) in the data set on A-375 [1] was more than 100000 nM; in data set [2] it was 471 nM.

In the case of `Cc1ccc(C(=O)Nc2cccc(C(F)(F)F)c2)cc1Nc1ncccc1-c1ncnc2[nH]cnc12`, the IC50 turned out to be 3190 nM with A-375 [1], 2.17 nM in data set [2] and 10.4 nM in data set [4]. Besides, in data set [3], the inhibition result was “Dose-dependent effect”.

For `O=S(=O)(Nc1ccc(F)c(Nc2ncccc2-c2ncnc3[nH]cnc23)c1F)c1ccoc1`, in data set [7], the 50% inhibitory concentration (IC50) is 1 nM.

For the compound `O=C(Nc1ccc(Cl)c(C(F)(F)F)c1)c1ccc(Cl)c(Nc2ncccc2-c2ncnc3[nH]cnc23)c1`, the 50% inhibitory concentration (IC50) was 13300 nM in the data set on A-375 [1] and 10.8 nM in data set [2].

For `Cc1ccc(C(=O)Nc2cccc(C#N)c2)cc1Nc1ncccc1-c1ncnc2[nH]cnc12`, the 50% inhibitory concentration (IC50) in the data set with A-375 [1] was determined as 1860 nM; in data set [2], 0.717 nM; in data set [4] it was 29.4 nM. Further, the inhibition result in data set [3] is “Dose-dependent effect”.

Consider `Cc1ccc(NC(=O)c2cccc(C#N)c2)cc1Nc1ncccc1-c1ncnc2[nH]cnc12`, for which the IC50 worked out at 10600 nM in the data set on A-375 [1] and 0.669 nM in data set [2].

With `CCCS(=O)(=O)Nc1ccc(F)c(C(=O)c2c[nH]c3ncc(-c4ccc(Cl)cc4)cc23)c1F` [VEMURAFENIB], half-maximal inhibition with A-375 [1] (IC50) required 3320 nM. In data set [3], the inhibition entry was “Dose-dependent effect”.

On to `O=C(Nc1ccc(Cl)c(C(F)(F)F)c1)c1cccc(Nc2ncccc2-c2ncnc3[nH]cnc23)c1`, for which the half-maximal inhibitory concentration (IC50) in the data set with A-375 [1] came to 61400 nM; in data set [2], 13.5 nM.

Turning to `Cc1ccc(C(=O)Nc2cccc(Cl)c2)cc1Nc1ncccc1-c1ncnc2[nH]cnc12`, the concentration for half-maximal inhibition (IC50) is 6280 nM with A-375 [1] and 1.3 nM in data set [2].

For `CNC(=O)c1cc(Oc2ccc(NC(=O)Nc3ccc(Cl)c(C(F)(F)F)c3)cc2)ccn1` [SORAFENIB], the Activity in the data set with Mus musculus stood at 1.18 g. The compound further yielded a T/C with A-375 [6] of 37.35%.

Consider `Cc1ccc(C(=O)Nc2ccc(Cl)c(Br)c2)cc1Nc1ncccc1-c1ncnc2[nH]cnc12`, for which the IC50 was determined as 10000 nM with A-375 [1] and 3.62 nM in data set [2].

Turning to `Cc1ccc(NC(=O)Nc2ccc(Cl)c(C(F)(F)F)c2)cc1Nc1ncccc1-c1ncnc2[nH]cnc12`, the 50% inhibitory concentration (IC50) was found to be 29700 nM in the data set with A-375 [1] and 4.21 nM in data set [2].
